The results in this text go back to ChEMBL document CHEMBL3576824, “Phenolic diterpenoid derivatives as anti-influenza a virus agents” (ACS Med Chem Lett, 2015).

SMILES strings stand for the structures. Calls of active or inactive are those of the source.

In data set [1] the test system is Influenza A virus. Kind of data set: Antiviral activity against oseltamivir-sensitive Influenza A virus (A/Hong Kong/8/68(H3N2)) infected in MDCK cells assessed as protection against virus-induced cytocidal effect at 20 uM after 48 hrs by CellTiter-Glo assay relative to control. Format: functional. An outline of the steps:
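Same cytocidal protection assay in MDCK cells with H3N2 virus, tested at concentrations up to 20 μM. The read-out is the percent inhibition of viral cytocidal effect, with 50% used as the threshold.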
(ATP-based viability assays read luminescence as a measure of living cells.)

Data set [2] can be described thus: Cytotoxicity against MDCK cells assessed as reduction of cell viability. Format: cell-based, Canis lupus familiaris. To be noted: dog. An outline of the steps: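 Uninfected MDCK cells. CC50 is the concentration (μM) that reduced cell viability by 50%.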
Data set [3] can be described thus: Metabolic stability in human plasma assessed as compound remaining at 1 uM after 2 hrs by reverse phase HPLC analysis. Format: ADME, cell-free. To be noted: read-out: Stability. Put shortly:
(§1)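 Compound incubated in 80% human plasma at 37 °C for varying times. Initial and remaining parent compound were quantified by reverse-phase HPLC. Benfluorex served as control. Data are averages of duplicate experiments.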

The test system of data set [4] is Influenza A virus. The experiment in a line: Antiviral activity against oseltamivir-sensitive Influenza A virus (A/Hong Kong/8/68(H3N2)) assessed as inhibition of viral infectivity in MDCK cells at 10 uM after 6 hrs by FITC conjugated anti-NP antibodies/DAPI staining-based confocal microscopic analysis. Format: functional, organism-based. Put shortly:
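MDCK cells were infected at MOI = 1 in the presence of 10 μM compound for 6 h. Infected cells were stained with FITC-conjugated anti-NP antibody, with DAPI as nuclear stain, and imaged by confocal microscopy. Infected cells without compound served as control.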

Data set [5] in a line: Metabolic stability in human plasma assessed as compound remaining at 1 uM after 10 mins by reverse phase HPLC analysis. Format: ADME, cell-free. To be noted: read-out: Stability. Put shortly: as §1

Broadly, the CC50 is the concentration giving 50% cytotoxicity. For `C=CC(=O)Oc1ccc2c(c1)[C@@]1(C)CCC[C@](C)(C(=O)OC)[C@@H]1CC2`, the Activity in the data set on Influenza A virus [1] is reported as under 50%. Moreover, the CC50 in data set [2] was over 40 µM.

Take `C[C@]1(C(=O)OCc2ccccc2)CCC[C@]2(C)c3cc(O)ccc3CC[C@@H]12`: the Activity in the data set with Influenza A virus [1] is on record as under 50%. Moreover, the CC50 in data set [2] is over 40 µM.

For `COC(=O)[C@@]1(C)CCC[C@]2(C)c3cc(OCCC(=O)O)ccc3CC[C@@H]12`, the Activity in the data set with Influenza A virus [1] was under 50%. In addition, in data set [2], the CC50 was over 40 µM.

On to `C[C@]1(C(=O)O)CCC[C@]2(C)c3cc(O)ccc3CC[C@@H]12` [PODOCARIC ACID], for which, in the data set with Influenza A virus [1], the Activity is given as under 50%. In addition, the 50% cytotoxic concentration (CC50) in data set [2] worked out at 91.2 µM.

As for `C[C@]1(C(=O)OCc2ccccc2)CCC[C@]2(C)c3cc(OC(=O)CCC(=O)O)ccc3CC[C@@H]12`, the Activity with Influenza A virus [1] is recorded as under 50%. In addition, the CC50 in data set [2] was over 40 µM.

Turning to `COC(=O)[C@@]1(C)CCC[C@]2(C)c3cc(OC(=O)CCC(=O)O)ccc3CC[C@@H]12`, the Activity in the data set on Influenza A virus [1] is under 50%. Besides, the 50% cytotoxic concentration (CC50) in data set [2] was over 40 µM.

Regarding `COC(=O)[C@@]1(C)CCC[C@]2(C)c3cc(O)ccc3CC[C@@H]12`, in data set [3], the remaining at 2 h, 1 µM was determined as 86%. In the data set with Influenza A virus [1], the Activity was under 50%. In data set [2], the CC50 is over 40 µM.

On to `C=CC(=O)Oc1ccc2c(c1)[C@@]1(C)CCC[C@](C)(C(=O)NC)[C@@H]1CC2`, for which the Activity in the data set with Influenza A virus [1] was under 50%. The CC50 in data set [2] is over 40 µM.

Turning to `C[C@]1(C(=O)O)CCC[C@]2(C)c3cc(OC(=O)CCC(=O)O)ccc3CC[C@@H]12`, the Activity with Influenza A virus [1] is listed as under 50%. Besides, the CC50 in data set [2] is over 40 µM.

For `COC(=O)[C@@]1(C)CCC[C@]2(C)c3cc(OC)ccc3C(=O)C[C@@H]12`, the Activity in the data set on Influenza A virus [1] is under 50%. Also, in data set [2], the CC50 was over 40 µM.

For the molecule `COC(=O)[C@@]1(C)CCC[C@]2(C)c3cc(OC(=O)CCCCCBr)ccc3CC[C@@H]12`, the Activity in the data set on Influenza A virus [1] is under 50%. Moreover, in data set [2], the CC50 is over 40 µM.

`COC(=O)[C@@]1(C)CCC[C@]2(C)c3cc(OC(=O)C(C)C)ccc3CC[C@@H]12`: the Activity with Influenza A virus [1] is recorded as under 50%. In addition, the half-maximal cytotoxic concentration (CC50) in data set [2] was over 40 µM.

As for `COC(=O)[C@@]1(C)CCC[C@]2(C)c3cc(OC(=O)C4CC4)ccc3CC[C@@H]12`, the Activity in the data set with Influenza A virus [1] is on record as under 50%. Also, in data set [2], the CC50 is over 40 µM.

Take `C[C@]1(C(=O)OCc2ccccc2)CCC[C@]2(C)c3cc(OCCC(=O)O)ccc3CC[C@@H]12`: in the data set with Influenza A virus [1], the Activity was under 50%. The CC50 in data set [2] is over 40 µM.

Consider `COC(=O)[C@@]1(C)CCC[C@]2(C)c3cc(OC(=O)CCBr)ccc3CC[C@@H]12`, for which the inhibition entry in the data set on Influenza A virus [4] was “Active”. Also, the Activity in the data set with Influenza A virus [1] is under 50%. In addition, the half-maximal cytotoxic concentration (CC50) in data set [2] is over 40 µM.

For the molecule `COC(=O)[C@@]1(C)CCC[C@]2(C)c3cc(OC(=O)CCCCBr)ccc3CC[C@@H]12`, the Activity in the data set on Influenza A virus [1] is reported as under 50%. In addition, the CC50 in data set [2] is over 40 µM.

With `CC(C)c1c(O)ccc2c1CC[C@H]1C(C)(C)CCC[C@]21C` [TOTAROL], in the data set on Influenza A virus [1], the Activity is under 50%. For the same molecule, the CC50 in data set [2] was determined as 21 µM.

On to `C=CC(=O)Oc1ccc2c(c1)[C@@]1(C)CCC[C@](C)(C(=O)OCc3ccccc3)[C@@H]1CC2`, for which the Activity in the data set on Influenza A virus [1] was under 50%. For the same molecule, the half-maximal cytotoxic concentration (CC50) in data set [2] was over 40 µM.

Consider `CNC(=O)[C@@]1(C)CCC[C@]2(C)c3cc(O)ccc3CC[C@@H]12`, for which the Activity in the data set on Influenza A virus [1] is listed as under 50%. The CC50 in data set [2] was over 40 µM.

With `COC(=O)[C@@]1(C)CCC[C@]2(C)c3cc(OC(C)=O)ccc3CC[C@@H]12`, the remaining at 10 min, 1 µM in data set [5] was 30%. Also, in the data set on Influenza A virus [1], the Activity is under 50%. Moreover, the 50% cytotoxic concentration (CC50) in data set [2] is over 40 µM.

Take `COC(=O)[C@@]1(C)CCC[C@]2(C)c3cc(OC(=O)CCCC(=O)O)ccc3CC[C@@H]12`: in the data set with Influenza A virus [1], the Activity is listed as under 50%. Further, the CC50 in data set [2] is over 40 µM.

On to `COC(=O)[C@@]1(C)CCC[C@]2(C)c3cc(OC)ccc3CC[C@@H]12`, for which, in the data set with Influenza A virus [1], the Activity was under 50%. Also, the CC50 in data set [2] was over 40 µM.

Regarding `COC(=O)[C@@]1(C)CCC[C@]2(C)c3cc(OC(=O)C(C)F)ccc3CC[C@@H]12` (stereo partly specified), the Activity in the data set on Influenza A virus [1] is under 50%. Moreover, the CC50 in data set [2] was over 40 µM.

As to `COC(=O)[C@@]1(C)CCC[C@]2(C)c3cc(OC(=O)CCCBr)ccc3CC[C@@H]12`, the Activity with Influenza A virus [1] is recorded as under 50%. The CC50 in data set [2] is over 40 µM.
